Test [1] concerns A549. Briefly: Cytotoxicity against human A549 cells assessed as growth inhibition at 25 ug/ml after 24 hrs by agarose gel electrophoresis. The format is functional, cell-based. The essentials: (§1)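 A549 cells were exposed to compound for 24 h. 1 × 10^6 cells were pelleted, PBS-washed and lysed at 4 °C for 15 min in 10 mM Tris-HCl pH 7.4 with 10 mM EDTA and 0.5% Triton X-100. Supernatant was treated with proteinase K (60 °C, 60 min) then RNase A (37 °C, 60 min). DNA was isopropanol/NaCl precipitated overnight and run on a 2% agarose gel.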

Test [2] relates to A549. The test can be described thus: Induction of apoptosis in human A549 cells assessed as DNA fragmentation at 25 ug/ml after 24 hrs by agarose gel electrophoresis. The class given is functional, cell-based. The essentials: as §1
Test [3] has as its system A549. Briefly: Cytotoxicity against human A549 cells at 50 ug/ml by MTT assay. The class given is functional. The gist of the method: (§2)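 A549 cells (NCIS Pune) grown in DMEM with 10% FBS, 2 mM L-glutamine, penicillin/streptomycin, pH 7.2. 5 × 10^5 cells were seeded with compound at 100, 50 or 25 per mL and kept at 37 °C, 5% CO2. MTT (1 mg/mL, 4 h) was added, formazan dissolved in DMSO and read at 540 nm. IC50 is the mean of three replicate experiments; Duncan test at P = 0.05.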

Test [4] deals with A549. The test can be described thus: Cytotoxicity against human A549 cells at 25 ug/ml by MTT assay. The class given is functional. The essentials: as §2
Test [5] deals with A549. The test can be described thus: Cytotoxicity against human A549 cells by MTT assay. The format is functional, cell-based. The gist of the method: as §2
In test [6] the test system is A549. The test can be described thus: Cytotoxicity against human A549 cells at 100 ug/ml by MTT assay. The format is functional. The gist of the method:
as §2

The structures appear in SMILES notation. Calls of active or inactive are those of the source. The calls are words filed in the database; no cut-off is given here.

Turning to `N#C[C@@]1(C(=O)c2c[nH]c3ccccc23)[C@@H](c2ncc[nH]2)C2CSCN2[C@]12C(=O)Nc1ccccc12` (some centres not stated), the “growth inhibition (GI)” value in test [1] is “Active”. In test [2], the outcome was Active. This compound registered an inhibition at 50 µg/mL in test [3] of 79.3%. The compound also registered an inhibition at 25 µg/mL in test [4] of 59.9%. In addition, in test [5], the Activity result is “Dose-dependent effect”. In test [6], this compound gave an inhibition at 100 µg/mL of 85.6%.
In the case of `COc1ccc2[nH]cc(C(=O)[C@]3(C#N)[C@@H](c4ncc[nH]4)C4CSCN4[C@]34C(=O)Nc3ccc(Cl)cc34)c2c1` (some centres not stated), the “growth inhibition (GI)” value in test [1] was “Active”. Moreover, in test [2], the outcome was Active. The compound also gave an inhibition at 50 µg/mL in test [3] of 72.1%. This compound had an inhibition at 25 µg/mL in test [4] of 55.2%. Moreover, the Activity result in test [5] was “Dose-dependent effect”. In addition, in test [6], at 100 µg/mL the inhibition was 81.8%.
The compound `COc1ccc2[nH]cc(C(=O)[C@]3(C#N)[C@@H](c4ncc[nH]4)CN(C)[C@]34C(=O)Nc3ccc(Br)cc34)c2c1` showed an inhibition at 50 µg/mL in test [3] of 9.9%. In addition, the inhibition at 25 µg/mL in test [4] was 5.1%. The Activity result in test [5] is “Dose-dependent effect”. Further, the inhibition at 100 µg/mL in test [6] was found to be 13.4%.
Taken in the same sequence, the figures for `CN1C[C@H](c2ncc[nH]2)[C@@](C#N)(C(=O)c2c[nH]c3ccccc23)[C@@]12C(=O)Nc1ccccc12` were 6.3%, 3.1%, “Dose-dependent effect” and 23.2%.
In the case of `Cc1ccc2c(c1)[C@]1(C(=O)N2)N(C)C[C@H](c2ncc[nH]2)[C@@]1(C#N)C(=O)c1c[nH]c2ccccc12`, the “growth inhibition (GI)” value in test [1] is “Active”. Besides, the result in test [2] was Active. For the same compound, 50 µg/mL produced 53.5% inhibition in test [3]. For the same compound, testing at 25 µg/mL in test [4] gave an inhibition of 26.7%. The Activity entry in test [5] is “Dose-dependent effect”. Also, testing at 100 µg/mL in test [6] gave an inhibition of 77.3%.
In test [3], `COc1ccc2[nH]cc(C(=O)[C@]3(C#N)[C@@H](c4ncc[nH]4)C4CSCN4[C@]34C(=O)Nc3ccc([N+](=O)[O-])cc34)c2c1` (some centres not stated) registered an inhibition at 50 µg/mL of 5.1%. Further, in test [4], at 25 µg/mL the inhibition was 3.3%. For the same compound, the Activity result in test [5] is “Dose-dependent effect”. Moreover, the inhibition at 100 µg/mL in test [6] turned out to be 9%.
Taken in the same sequence, the figures for `COc1ccc2[nH]cc(C(=O)[C@]3(C#N)[C@@H](c4ncc[nH]4)CN(C)[C@]34C(=O)Nc3ccc([N+](=O)[O-])cc34)c2c1` were 4.3%, 3%, “Dose-dependent effect” and 6.8%.
Consider `COc1ccc2[nH]cc(C(=O)[C@]3(C#N)[C@@H](c4ncc[nH]4)C4CSCN4[C@]34C(=O)Nc3ccc(Br)cc34)c2c1` (some centres not stated), for which at 50 µg/mL the inhibition in test [3] was 68.4%. This compound also yielded an inhibition at 25 µg/mL in test [4] of 36.2%. In addition, the Activity result in test [5] was “Dose-dependent effect”. Also, the inhibition at 100 µg/mL in test [6] amounted to 82.7%.
Taken in the same sequence, the figures for `COc1ccc2[nH]cc(C(=O)[C@]3(C#N)[C@@H](c4ncc[nH]4)CN(C)[C@]34C(=O)Nc3ccc(Cl)cc34)c2c1` were 15.2%, 4.7%, “Dose-dependent effect” and 23%.
For `COc1ccc2[nH]cc(C(=O)[C@]3(C#N)[C@@H](c4ncc[nH]4)C4CSCN4[C@]34C(=O)Nc3ccccc34)c2c1` (some centres not stated), in test [1], the “growth inhibition (GI)” value is “Active”. For the same compound, the outcome in test [2] was Active. Also, in test [3], the inhibition at 50 µg/mL came out at 72.1%. At 25 µg/mL the inhibition in test [4] was 54.4%. Besides, the Activity result in test [5] is “Dose-dependent effect”. Also, the inhibition at 100 µg/mL in test [6] turned out to be 83.3%.
As to `Cc1ccc2c(c1)[C@]1(C(=O)N2)N2CSCC2[C@H](c2ncc[nH]2)[C@@]1(C#N)C(=O)c1c[nH]c2ccccc12` (some centres not stated), the “growth inhibition (GI)” value in test [1] was “Active”. In addition, the outcome in test [2] was Active. Besides, 50 µg/mL produced 75.8% inhibition in test [3]. In addition, in test [4], 25 µg/mL produced 66.3% inhibition. In test [5], the Activity entry is “Dose-dependent effect”. Besides, in test [6], the inhibition at 100 µg/mL was found to be 84.3%.
In turn, `CN1C[C@H](c2ncc[nH]2)[C@@](C#N)(C(=O)c2c[nH]c3ccccc23)[C@@]12C(=O)Nc1ccc(I)cc12` had an inhibition at 50 µg/mL in test [3] of 6.8%. The compound further came in with an inhibition at 25 µg/mL in test [4] of 5.9%. In addition, the Activity entry in test [5] is “Dose-dependent effect”. In test [6], this compound gave an inhibition at 100 µg/mL of 14.9%.
Taken in the same sequence, the figures for `CN1C[C@H](c2ncc[nH]2)[C@@](C#N)(C(=O)c2c[nH]c3ccccc23)[C@@]12C(=O)Nc1ccc(F)cc12` were 9%, 4.5%, “Dose-dependent effect” and 22.2%.
On to `CN1C[C@H](c2ncc[nH]2)[C@@](C#N)(C(=O)c2c[nH]c3ccccc23)[C@@]12C(=O)Nc1ccc([N+](=O)[O-])cc12`, for which at 50 µg/mL the inhibition in test [3] was 33.4%. In test [4], at 25 µg/mL the inhibition was 8.8%. Further, the Activity result in test [5] is “Dose-dependent effect”. In test [6], this compound showed an inhibition at 100 µg/mL of 56.6%.
Taken in the same sequence, the figures for `COc1ccc2[nH]cc(C(=O)[C@]3(C#N)[C@@H](c4ncc[nH]4)CN(C)[C@]34C(=O)Nc3ccc(I)cc34)c2c1` were 22.2%, 3.7%, “Dose-dependent effect” and 50.2%.
Taken in the same sequence, the figures for `N#C[C@@]1(C(=O)c2c[nH]c3ccccc23)[C@@H](c2ncc[nH]2)C2CSCN2[C@]12C(=O)Nc1ccc([N+](=O)[O-])cc12` (some centres not stated) were 63.4%, 28%, “Dose-dependent effect” and 76.8%.
Taken in the same sequence, the figures for `COc1ccc2[nH]cc(C(=O)[C@]3(C#N)[C@@H](c4ncc[nH]4)CN(C)[C@]34C(=O)Nc3ccccc34)c2c1` were 74.4%, 62.8%, “Dose-dependent effect” and 83%.
`COc1ccc2[nH]cc(C(=O)[C@]3(C#N)[C@@H](c4ncc[nH]4)CN(C)[C@]34C(=O)N(C)c3ccccc34)c2c1` came in with an inhibition at 50 µg/mL in test [3] of 79.2%. The compound also had an inhibition at 25 µg/mL in test [4] of 66.3%. In test [5], the Activity entry was “Dose-dependent effect”. Further, testing at 100 µg/mL in test [6] gave an inhibition of 85%.
Taken in the same sequence, the figures for `N#C[C@@]1(C(=O)c2c[nH]c3ccccc23)[C@@H](c2ncc[nH]2)C2CSCN2[C@]12C(=O)Nc1ccc(F)cc12` (some centres not stated) were 33.5%, 15.5%, “Dose-dependent effect” and 66.2%.
Taken in the same sequence, the figures for `CN1C[C@H](c2ncc[nH]2)[C@@](C#N)(C(=O)c2c[nH]c3ccccc23)[C@@]12C(=O)Nc1ccc(Cl)cc12` were 30.9%, 6.9%, “Dose-dependent effect” and 51.5%.
Taken in the same sequence, the figures for `COc1ccc2[nH]cc(C(=O)[C@]3(C#N)[C@@H](c4ncc[nH]4)C4CSCN4[C@]34C(=O)Nc3ccc(F)cc34)c2c1` (some centres not stated) were 31.1%, 15.7%, “Dose-dependent effect” and 56.2%.
For `N#C[C@@]1(C(=O)c2c[nH]c3ccccc23)[C@@H](c2ncc[nH]2)C2CSCN2[C@]12C(=O)Nc1ccc(I)cc12` (some centres not stated), in test [3], the inhibition at 50 µg/mL turned out to be 56.3%. The same compound returned an inhibition at 25 µg/mL in test [4] of 24.5%. For the same compound, the Activity entry in test [5] was “Dose-dependent effect”. Also, the inhibition at 100 µg/mL in test [6] was 69%.
Taken in the same sequence, the figures for `CN1C(=O)[C@@]2(c3ccccc31)N(C)C[C@H](c1ncc[nH]1)[C@@]2(C#N)C(=O)c1c[nH]c2ccccc12` were 4.3%, 3.3%, “Dose-dependent effect” and 7.4%.
Taken in the same sequence, the figures for `COc1ccc2[nH]cc(C(=O)[C@]3(C#N)[C@@H](c4ncc[nH]4)C4CSCN4[C@]34C(=O)N(C)c3ccccc34)c2c1` (some centres not stated) were 68.5%, 52.9%, “Dose-dependent effect” and 80.1%.
In test [3], `N#C[C@@]1(C(=O)c2c[nH]c3ccccc23)[C@@H](c2ncc[nH]2)C2CSCN2[C@]12C(=O)Nc1ccc(Br)cc12` (some centres not stated) returned an inhibition at 50 µg/mL of 9%. Further, in test [4], the inhibition at 25 µg/mL came out at 5.1%. The Activity result in test [5] is “Dose-dependent effect”. Also, the inhibition at 100 µg/mL in test [6] turned out to be 15.6%.
Consider `CN1C[C@H](c2ncc[nH]2)[C@@](C#N)(C(=O)c2c[nH]c3ccccc23)[C@@]12C(=O)Nc1ccc(Br)cc12`, for which the inhibition at 50 µg/mL in test [3] was determined as 9.8%. The same compound returned an inhibition at 25 µg/mL in test [4] of 4.4%. For the same compound, the Activity result in test [5] was “Dose-dependent effect”. This compound also yielded an inhibition at 100 µg/mL in test [6] of 34.2%.
Taken in the same sequence, the figures for `N#C[C@@]1(C(=O)c2c[nH]c3ccccc23)[C@@H](c2ncc[nH]2)C2CSCN2[C@]12C(=O)Nc1ccc(Cl)cc12` (some centres not stated) were 13.4%, 6%, “Dose-dependent effect” and 24%.
Taken in the same sequence, the figures for `COc1ccc2[nH]cc(C(=O)[C@]3(C#N)[C@@H](c4ncc[nH]4)CN(C)[C@]34C(=O)Nc3ccc(F)cc34)c2c1` were 35.6%, 9.9%, “Dose-dependent effect” and 66.2%.

The record behind these values is ChEMBL document CHEMBL3112538, “Novel spirooxindole-pyrrolidine compounds: synthesis, anticancer and molecular docking studies” (2014).
